# Measurements gathered from unrelated publications.
# Organism: Streptococcus pneumoniae
# Read-out: microbial growth
SMILES,test,test system,conditions,MIC [µg/mL]
CN(C)[C@@H]1C(O)=C(C(N)=O)C(=O)[C@@]2(O)C(O)=C3C(=O)c4c(cc5ccc(CN6CC(C#N)C6)cc5c4O)C[C@H]3C[C@@H]12,broth dilution,ATCC49619,,0.5
CN(C)c1cc(NC(=O)CNC(C)(C)C)c(O)c2c1C[C@H]1C[C@H]3[C@H](N(C)C)C(O)=C(C(N)=O)C(=O)[C@@]3(O)C(O)=C1C2=O,,157E,,< 0.06
O=C1NC(=S)N/C1=C\c1ccc(-c2ccc(N(c3ccccc3)c3ccccc3)cc2)cc1,broth dilution,ATCC49619,,> 1000
CN(C)c1ccc(O)c2c1C[C@H]1C[C@H]3[C@H](N(C)C)C(O)=C(C(N)=O)C(=O)[C@@]3(O)C(O)=C1C2=O,,157E,,< 0.06
O=c1[nH]cc(F)c(=O)[nH]1,broth dilution,,24 h,0.125
O=C(O)CN1C(=O)/C(=C/c2c3ccccc3c(-c3ccc(N(c4ccccc4)c4ccccc4)cc3)c3ccccc23)NC1=S,broth dilution,ATCC49619,,> 1000
COc1cc(Cc2cnc(N)nc2N)cc(OC)c1OC,broth dilution,,24 h,0.25
CN(C)[C@@H]1C(O)=C(C(N)=O)C(=O)[C@@]2(O)C(O)=C3C(=O)c4c(cc5cc(N)ccc5c4O)C[C@H]3C[C@@H]12,broth dilution,ATCC49619,,1
C[C@@H](O)[C@H]1C(=O)N2C(C(=O)O)=C(S[C@@H]3CN[C@H](C(=O)N(C)C)C3)[C@H](C)[C@H]12,broth dilution,ATCC49619,,0.25
CN(C)[C@@H]1C(O)=C(C(N)=O)C(=O)[C@@]2(O)C(O)=C3C(=O)c4c(cc5ccc(-c6ccccc6)cc5c4O)C[C@H]3C[C@@H]12,broth dilution,ATCC49619,,32
O=C1NC(=S)S/C1=C\c1ccc(-c2ccc(N(c3ccccc3)c3ccccc3)cc2)c2ccccc12,broth dilution,ATCC49619,,1000
N=C(N)NN=Cc1ccc(OC/C=C\COc2ccc(C=NNC(=N)N)cc2)cc1,,D39,16 h,≤ 3
O=C1NC(=S)S/C1=C\c1ccc(-c2ccc(N(c3ccccc3)c3ccccc3)cc2)cc1,broth dilution,ATCC49619,,1000
O=[N+]([O-])c1ccc(O)c2ncccc12,broth dilution,ATCC49619,,8
